Test results taken from paper PMC4479701 (mBio, 2015).
≈ marks a conversion by molar mass, not a printed value. Read-outs that look alike come from different tables or passages of the source.

Legend:
C. neoformans [1] = assay: Synergism assay; format: cell-based
C. neoformans cells = assay: In vitro killing assay; format: cell-based
Procedure, shortened: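 An overnight C. neoformans culture was washed in PBS and resuspended in HEPES-buffered YNB, pH 7.4. 2 × 10^4 cells were exposed to 1, 2 or 4 µg/ml test compound in 10 ml (0.4% DMSO final), at 37°C, 5% CO2, on a rotary shaker at 200 rpm. Aliquots taken at time points were diluted, plated on YPD, incubated 72 h at 30°C, and CFU counted.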

[2] = system: Bone marrow-derived macrophages; format: cell-based
Candida krusei = assay: In vitro susceptibility testing; format: cell-based
Procedure, shortened: (§1)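 Inoculum prepared per CLSI M27-A3. Plates incubated at 37°C with 5% CO2 for 24 to 96 h. MIC was the lowest concentration inhibiting 50% of growth versus the drug-free control. Minimum fungicidal concentration was also measured: serial dilutions from wells were plated on YPD agar, and MFC was the lowest concentration yielding three or fewer colonies (99% of inoculum killed).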

Rhizopus oryzae = assay: In vitro susceptibility testing; format: cell-based; settings: FTL strains (3)
Procedure, shortened: as §1

In vitro toxicity = format: cell-based, murine; settings: mouse, J774.16 macrophage cells
Procedure, shortened: (§2)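 J774.16 murine macrophages were kept in DMEM with 10% FBS and 1% pen-strep, and used until passage eight. At passage 7, 10^5 cells/well were allowed to adhere for 14 h. Test compound was then added at 0.1 to 100 µg/ml, with drug-free wells as controls. Incubation at 37°C, 5% CO2.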

J774 cells = assay: In vitro toxicity; format: cell-based, murine
Procedure, shortened: as §2

Candida parapsilosis = assay: In vitro susceptibility testing; format: cell-based
Procedure, shortened: as §1

C. neoformans [3] = assay: Transmission electron microscopy, intracellular vesicles; format: cell-based; settings: 4 µg/ml, 6 h
C. albicans SC 5314 = assay: Mouse model of invasive candidiasis; format: in vivo, mouse (CBA/J); settings: after 21 days of infection; 1.2 mg/kg/day i.p.; 8 mice per group
Procedure, shortened: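 Female CBA/J mice, 8 weeks old (8 per group), were infected i.v. with 100 µl containing 10^5 C. albicans SC-5314. Test compound was given i.p. at 1.2 mg/kg/day in 100 µl PBS with 0.4% DMSO immediately after inoculation; untreated mice received vehicle. Survival was monitored. Organs of survivors were homogenized in 10 ml PBS, diluted tenfold, and plated on YPD at 30°C for 72 h for CFU.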

C. neoformans [4] = assay: Mouse model of cryptococcosis, intravenous infection; format: in vivo, mouse (CBA/J); settings: 1.2 mg/kg/day i.p.; 8 mice per group; vehicle 7.0 ± 1.1
[5] = system: intracellular C. neoformans; assay: Intracellular effect in J774.16 macrophages; format: cell-based; settings: 0.25, 1 or 4 µg/ml; dose dependent, 12 and 24 h
Procedure, shortened: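 J774.16 macrophages were co-incubated 1:1 with C. neoformans for 2 h, with complement and anti-capsular MAb 18B7 as opsonins. Wells were washed to remove extracellular yeast, then fresh DMEM with varying test compound concentrations was added, at 37°C, 5% CO2. Macrophages were lysed and plated for intracellular CFU.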

Paecilomyces variotii = assay: In vitro susceptibility testing; format: cell-based; settings: QC FTL strains
Procedure, shortened: as §1

Pneumocystis jirovecii = assay: In vitro testing against Pneumocystis, inhibition of ATP; format: cell-based; settings: read-out: IC50 (percentage inhibition of ATP)
C. neoformans [6] = assay: Mouse model of cryptococcosis, intranasal infection; format: in vivo, mouse (CBA/J); settings: 1.2 mg/kg/day i.p.
Procedure, shortened: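 Mice (10 per group) were infected by nasal inoculation of 20 µl containing 5 × 10^5 C. neoformans. Test compound was given i.p. at 1.2 mg/kg/day in 100 µl PBS with 0.4% DMSO, starting 2 h after inoculation. Survival followed up to 60 days. Organs of survivors were homogenized in 10 ml PBS, diluted serially 1:10, plated on YPD, and incubated at 30°C for 72 h for CFU.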

[7] = system: C. albicans, Candida parapsilosis, Paecilomyces variotii; assay: MIC, poor activity; format: cell-based
Procedure, shortened: as §1

Blastomyces dermatitis = assay: In vitro susceptibility testing; format: cell-based; settings: FTL strains (10)
Procedure, shortened: as §1

P. murina = assay: Murine pneumocystosis, corticosteroid-immunosuppressed; format: in vivo, mouse (C3H/HeN)
Procedure, shortened: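 Corticosteroid-immunosuppressed mice were infected with P. murina by cohousing with seed mice for 2 weeks. […] Treatment lasted 13 days. Lung homogenate slides were stained with Diff-Quik for trophic forms and cresyl echt violet for asci.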

[8] = Pharmacokinetics of BHBM in mice; format: in vivo, mouse (C3H/HeN); settings: for half-life: C3H/HeN, mouse, plasma, ip, IS/IN mice
Procedure, shortened: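 Test compound was dissolved at 10 mg/ml (stock) in cremophor-ethanol 1:1 and diluted in PBS to 200 or 400 µg/ml. C3H/HeN mice (n = 3), either healthy or immunocompromised and P. murina-infected, received 0.8 or 1.6 mg/kg i.v. (tail vein) or i.p. in 100 µl. Blood was taken into K2EDTA predose and at 0.5, 1, 2, 4, 8, 12 and 24 h, and plasma stored at −80°C. t1/2 = 0.693/λz.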

[9] = In vivo toxicity, blood work; parameters: species or system mouse (CBA/J)
Procedure, shortened: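 Female CBA/J mice, 4 weeks old: five received 1.2 mg/kg/day test compound for 60 days, and three controls received a daily solvent injection. On day 60, blood was collected into one K2EDTA tube and one plain tube allowed to clot.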

Cc1ccccc1C(=O)NN=Cc1ccc(O)c(Br)c1 [BHBM, N′-(3-bromo-4-hydroxybenzylidene)-2-methylbenzohydrazide]
interaction category (C. neoformans [1]; combined with caspofungin): additive (additive effect, FIC = 1)
interaction category (C. neoformans [1]; combined with fluconazole): highly synergistic
interaction category (C. neoformans [1]; combined with tunicamycin): synergistic (synergistic effect, FIC < 1)
incubation required to kill about 50% of the cells (C. neoformans cells): at least 72 h
type of killing (C. neoformans cells; time-kill assay, 37°C, 5% CO2, pH 7.4): concentration-dependent killing
mammalian GlcCer level [2]: did not significantly affect
MIC range (Candida krusei; ATCC 6258 (MDPL strain)): 16 µg/mL (≈ 48 µM)
MIC range (Candida krusei; MDPL strain (1)): 32 µg/mL (≈ 96 µM)
MIC range (Candida krusei; QC FTL strains): 8 µg/mL (≈ 24 µM)
MIC range (Rhizopus oryzae): 2 µg/mL (≈ 6 µM)
EC50 at 48 h (In vitro toxicity): 50 µg/mL (≈ 150 µM)
EC50/MIC80 selectivity index (J774 cells; J774 EC50 versus MIC): 50
selectivity index (EC50/MIC ratio) (J774 cells; macrophage cell line): > 50
MIC range (Candida parapsilosis; MDPL strains (3)): >32 µg/mL
MIC range (Candida parapsilosis; QC FTL strains): >16 µg/mL
volume occupied by the intracellular vesicles (C. neoformans [3]; P <0.05): significant increase
numbers of vesicles per square micrometer of cell surface area (C. neoformans [3]; untreated 0.33 ± 0.36): 0.84 ± 0.58
mice still alive (C. albicans SC 5314): 62.5%
survival, days postinfection (C. neoformans [4]): 11.1 ± 3.7 days
intracellular replication of C. neoformans inside macrophages (CFU) [5]: significantly decreased
MIC range (Paecilomyces variotii): >16 µg/mL
IC50 (Pneumocystis jirovecii; 24 h): 0.912 µg/mL (≈ 2.74 µM)
IC50 (Pneumocystis jirovecii; 48 h): 0.159 µg/mL (≈ 0.477 µM)
IC50 (Pneumocystis jirovecii; 72 h): 0.074 µg/mL (≈ 0.222 µM)
IC50 (Pneumocystis jirovecii; 96 h): 0.072 µg/mL (≈ 0.216 µM)
brain tissue burden (CFU) (C. neoformans [6]): eradication of fungal cells
lung tissue burden (CFU) (C. neoformans [6]): decrease of fungal load
mice surviving C. neoformans infection (C. neoformans [6]; up to 60 days, 10 mice per group): 90%
MIC [7]: > 32 µg/mL
MIC range (Blastomyces dermatitis): 0.5−1 µg/ml
number of asci or nuclei in lung homogenates (P. murina; 13 days of treatment, versus vehicle-treated negative control): No significant differences
survival (P. murina; BHBM 3.2 mg/kg/day i.p., 13 days, versus untreated): survived significantly longer
half-life ([8]; 0.8 mg/kg, T1/2, IP 0.8 mg/kg (low dose)): 47.4 min
half-life ([8]; 1.6 mg/kg, T1/2, IP 1.6 mg/kg (high dose)): 50.4 min
distribution to brain tissue ([8]; upon administration, data not shown): readily found in brain tissue
all other blood parameters for liver and kidney function ([9]; after 60 days of treatment): normal
liver aspartate aminotransferase (AST) ([9]; after 60 days of treatment, 1.2 mg/kg/day, untreated 50 ± 9): 125 ± 75 U/liter
tolerability in animals ([9]; mouse, in vivo): well tolerated
